Results: ChEMBL document CHEMBL2375357, “Design, synthesis and cytotoxicity of cell death mechanism of rotundic acid derivatives” (Bioorg Med Chem Lett, 2013)
pIC50: −log10 of the molar value. Activity calls are given as the source filed them. The calls are words filed in the database; no cut-off is given here.

system: HeLa; assay: Induction of apoptosis in human HeLa cells assessed as increase in caspase 3 cleavage after 24 hrs by Western blot analysis; assay type: functional, cell-based; conditions: not given
How it was run: (§1)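 HeLa cells treated 24 h at 10, 20 and 40 μM. Cisplatin (10 μg/ml) served as positive-control treatment, with an untreated control group for comparison. Bax, Bcl-2, cytochrome C, caspase-3 and cleaved caspase-3 protein levels detected by western blot. Bax/Bcl-2 ratio derived from the band levels. Significance tested against the control group.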

With CC(=O)OC[C@@]1(C)[C@@H]2CC[C@]3(C)[C@H](CC=C4[C@H]5[C@](C(=O)NCCO)(CC[C@@H](C)[C@@]5(C)O)CC[C@]43C)[C@@]2(C)CC[C@@H]1OC(C)=O the Activity was “Dose-dependent effect”.

system: HeLa; assay: Induction of apoptosis in human HeLa cells assessed as increase in caspase 3 expression at 10 to 40 uM after 24 hrs by Western blot analysis; assay type: functional, cell-based; conditions: not given; how it was run: as §1

In the case of CC(=O)OC[C@@]1(C)[C@@H]2CC[C@]3(C)[C@H](CC=C4[C@H]5[C@](C(=O)NCCO)(CC[C@@H](C)[C@@]5(C)O)CC[C@]43C)[C@@]2(C)CC[C@@H]1OC(C)=O, the Activity was “Active”.

system: HeLa; assay: Induction of apoptosis in human HeLa cells assessed as increase in ratio of Bax to Bcl2 expression after 24 hrs by Western blot analysis; assay type: functional, cell-based; conditions: not given; how it was run: as §1

For CC(=O)OC[C@@]1(C)[C@@H]2CC[C@]3(C)[C@H](CC=C4[C@H]5[C@](C(=O)NCCO)(CC[C@@H](C)[C@@]5(C)O)CC[C@]43C)[C@@]2(C)CC[C@@H]1OC(C)=O, the Activity was “Dose-dependent effect”.

system: HeLa; assay: Induction of apoptosis in human HeLa cells assessed as increase in cytochrome C expression after 24 hrs by Western blot analysis; assay type: functional, cell-based; conditions: not given; how it was run: as §1

For CC(=O)OC[C@@]1(C)[C@@H]2CC[C@]3(C)[C@H](CC=C4[C@H]5[C@](C(=O)NCCO)(CC[C@@H](C)[C@@]5(C)O)CC[C@]43C)[C@@]2(C)CC[C@@H]1OC(C)=O, the Activity was “Active”.

system: HeLa; assay: Induction of apoptosis in human HeLa cells assessed as increase in Bax expression after 24 hrs by Western blot analysis; assay type: functional, cell-based; conditions: not given; how it was run: as §1

With CC(=O)OC[C@@]1(C)[C@@H]2CC[C@]3(C)[C@H](CC=C4[C@H]5[C@](C(=O)NCCO)(CC[C@@H](C)[C@@]5(C)O)CC[C@]43C)[C@@]2(C)CC[C@@H]1OC(C)=O the Activity was “Dose-dependent effect”.

system: HeLa; assay: Induction of apoptosis in human HeLa cells assessed as decrease in Bcl2 expression after 24 hrs by Western blot analysis; assay type: functional, cell-based; conditions: not given; how it was run: as §1

In the case of CC(=O)OC[C@@]1(C)[C@@H]2CC[C@]3(C)[C@H](CC=C4[C@H]5[C@](C(=O)NCCO)(CC[C@@H](C)[C@@]5(C)O)CC[C@]43C)[C@@]2(C)CC[C@@H]1OC(C)=O, the Activity was “Dose-dependent effect”.

system: NCI-H446; assay: Cytotoxicity against human NCI-H446 cells after 24 hrs by MTT assay; assay type: functional, cell-based; conditions: NCI-H446, 24 h
How it was run: (§2)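 MTT antiproliferative assay on human tumour lines A-375 (melanoma), SPC-A1 (lung adenocarcinoma), HeLa (cervical), HepG2 (hepatoma) and NCI-H446 (small cell lung cancer). Parent rotundic acid run alongside as positive control. IC50 given as mean ± SD, n = 3, each experiment repeated at least three times. Values above 100 μM reported as >100.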

Compared with CC(=O)OCC(C)NC(=O)[C@]12CC[C@@H](C)[C@@](C)(O)[C@H]1C1=CC[C@@H]3[C@@]4(C)CC[C@H](OC(C)=O)[C@@](C)(COC(C)=O)[C@@H]4CC[C@@]3(C)[C@]1(C)CC2 (stereo partly specified), CC(=O)OC[C@@]1(C)[C@@H]2CC[C@]3(C)[C@H](CC=C4[C@H]5[C@](C(=O)NC(C)CO)(CC[C@@H](C)[C@@]5(C)O)CC[C@]43C)[C@@]2(C)CC[C@@H]1OC(C)=O (stereo partly specified) is 0.43 log units higher in pIC50: 4.83 for the first, 5.26 for the second. The second is the more potent here.

First: C[C@@H]1CC[C@]2(C(=O)O)CC[C@]3(C)C(=CC[C@@H]4[C@@]5(C)CC[C@H](O)[C@@](C)(CO)[C@@H]5CC[C@]43C)[C@@H]2[C@]1(C)O [ROTUNDIC ACID]
Second: CC(=O)OC[C@@]1(C)[C@@H]2CC[C@]3(C)[C@H](CC=C4[C@H]5[C@](C(=O)NCCO)(CC[C@@H](C)[C@@]5(C)O)CC[C@]43C)[C@@]2(C)CC[C@@H]1OC(C)=O
The pIC50 of the first is 0.24 log units lower: 4.94 for the first, 5.18 for the second. The second is the more potent here.

system: HeLa; assay: Cytotoxicity against human HeLa cells after 24 hrs by MTT assay; assay type: functional, cell-based; conditions: not given; how it was run: as §2

First: CC(=O)OCC(C)NC(=O)[C@]12CC[C@@H](C)[C@@](C)(O)[C@H]1C1=CC[C@@H]3[C@@]4(C)CC[C@H](OC(C)=O)[C@@](C)(COC(C)=O)[C@@H]4CC[C@@]3(C)[C@]1(C)CC2 (stereo partly specified)
Second: CC(=O)OC[C@@]1(C)[C@@H]2CC[C@]3(C)[C@H](CC=C4[C@H]5[C@](C(=O)NC(C)CO)(CC[C@@H](C)[C@@]5(C)O)CC[C@]43C)[C@@]2(C)CC[C@@H]1OC(C)=O (stereo partly specified)
The pIC50 of the first is 0.33 log units higher: 5.28 for the first, 4.95 for the second.

First: C[C@@H]1CC[C@]2(C(=O)O)CC[C@]3(C)C(=CC[C@@H]4[C@@]5(C)CC[C@H](O)[C@@](C)(CO)[C@@H]5CC[C@]43C)[C@@H]2[C@]1(C)O [ROTUNDIC ACID]
Second: CC(=O)OC[C@@]1(C)[C@@H]2CC[C@]3(C)[C@H](CC=C4[C@H]5[C@](C(=O)NCCO)(CC[C@@H](C)[C@@]5(C)O)CC[C@]43C)[C@@]2(C)CC[C@@H]1OC(C)=O
The pIC50 of the first is 1.05 log units lower: 4.50 for the first, 5.55 for the second.

system: HepG2; assay: Cytotoxicity against human HepG2 cells after 24 hrs by MTT assay; assay type: functional, cell-based; conditions: HepG2, 24 h; how it was run: as §2

CC(=O)OCC(C)NC(=O)[C@]12CC[C@@H](C)[C@@](C)(O)[C@H]1C1=CC[C@@H]3[C@@]4(C)CC[C@H](OC(C)=O)[C@@](C)(COC(C)=O)[C@@H]4CC[C@@]3(C)[C@]1(C)CC2 (stereo partly specified) and CC(=O)OC[C@@]1(C)[C@@H]2CC[C@]3(C)[C@H](CC=C4[C@H]5[C@](C(=O)NC(C)CO)(CC[C@@H](C)[C@@]5(C)O)CC[C@]43C)[C@@]2(C)CC[C@@H]1OC(C)=O (stereo partly specified) are within 0.2 log units of each other in pIC50: 5.04 for the first, 5.14 for the second.

First: C[C@@H]1CC[C@]2(C(=O)O)CC[C@]3(C)C(=CC[C@@H]4[C@@]5(C)CC[C@H](O)[C@@](C)(CO)[C@@H]5CC[C@]43C)[C@@H]2[C@]1(C)O [ROTUNDIC ACID]
Second: CC(=O)OC[C@@]1(C)[C@@H]2CC[C@]3(C)[C@H](CC=C4[C@H]5[C@](C(=O)NCCO)(CC[C@@H](C)[C@@]5(C)O)CC[C@]43C)[C@@]2(C)CC[C@@H]1OC(C)=O
The pIC50 of the first is 0.23 log units lower: 5.13 for the first, 5.36 for the second. The second is the more potent here.

system: A-375; assay: Cytotoxicity against human A375 cells after 24 hrs by MTT assay; assay type: functional, cell-based; conditions: A-375, 24 h; how it was run: as §2

CC(=O)OCC(C)NC(=O)[C@]12CC[C@@H](C)[C@@](C)(O)[C@H]1C1=CC[C@@H]3[C@@]4(C)CC[C@H](OC(C)=O)[C@@](C)(COC(C)=O)[C@@H]4CC[C@@]3(C)[C@]1(C)CC2 (stereo partly specified) and CC(=O)OC[C@@]1(C)[C@@H]2CC[C@]3(C)[C@H](CC=C4[C@H]5[C@](C(=O)NC(C)CO)(CC[C@@H](C)[C@@]5(C)O)CC[C@]43C)[C@@]2(C)CC[C@@H]1OC(C)=O (stereo partly specified) are within 0.2 log units of each other in pIC50: 5.29 for the first, 5.32 for the second.

First: C[C@@H]1CC[C@]2(C(=O)O)CC[C@]3(C)C(=CC[C@@H]4[C@@]5(C)CC[C@H](O)[C@@](C)(CO)[C@@H]5CC[C@]43C)[C@@H]2[C@]1(C)O [ROTUNDIC ACID]
Second: CC(=O)OC[C@@]1(C)[C@@H]2CC[C@]3(C)[C@H](CC=C4[C@H]5[C@](C(=O)NCCO)(CC[C@@H](C)[C@@]5(C)O)CC[C@]43C)[C@@]2(C)CC[C@@H]1OC(C)=O
The pIC50 of the first is 0.48 log units lower: 4.78 for the first, 5.26 for the second.

system: not listed separately; assay: Cytotoxicity against human SPC-A1 cells after 24 hrs by MTT assay; assay type: functional, cell-based; conditions: SPCA1, 24 h; how it was run: as §2

CC(=O)OCC(C)NC(=O)[C@]12CC[C@@H](C)[C@@](C)(O)[C@H]1C1=CC[C@@H]3[C@@]4(C)CC[C@H](OC(C)=O)[C@@](C)(COC(C)=O)[C@@H]4CC[C@@]3(C)[C@]1(C)CC2 (stereo partly specified) and CC(=O)OC[C@@]1(C)[C@@H]2CC[C@]3(C)[C@H](CC=C4[C@H]5[C@](C(=O)NC(C)CO)(CC[C@@H](C)[C@@]5(C)O)CC[C@]43C)[C@@]2(C)CC[C@@H]1OC(C)=O (stereo partly specified) are within 0.2 log units of each other in pIC50: 4.72 for the first, 4.89 for the second.

Going from C[C@@H]1CC[C@]2(C(=O)O)CC[C@]3(C)C(=CC[C@@H]4[C@@]5(C)CC[C@H](O)[C@@](C)(CO)[C@@H]5CC[C@]43C)[C@@H]2[C@]1(C)O [ROTUNDIC ACID] to CC(=O)OC[C@@]1(C)[C@@H]2CC[C@]3(C)[C@H](CC=C4[C@H]5[C@](C(=O)NCCO)(CC[C@@H](C)[C@@]5(C)O)CC[C@]43C)[C@@]2(C)CC[C@@H]1OC(C)=O, the pIC50 rises from 4.08 to 5.44 (1.36 log units).
